Screens as filed in PubChem.
Rows were chosen to be rich in hits. Some 1.9% of all compounds tested hit in one or more screens of this group.
PglD DTNB: C. jejuni PglD acetyltransferase inhibitors, primary screen, biochemical, DTNB colorimetric, single point; inhibition, % at 12.5 µM; purified PglD enzyme, DTNB colorimetric CoA detection; actives 0.098% (n = 360,000); UDP-N-acetylbacillosamine N-acetyltransferase PglD (Campylobacter jejuni); in the data active = inhibition above about 16%, passing the limit was not always enough
Cneo AK release: Cryptococcus neoformans cell lysis inducers, primary screen, AK release luminescence, single concentration | C. neoformans lysis, adenylate kinase release luminescence, 4 h; normalised: neutral wells 0, clomiphene wells 100 | lysis activity, % at 15 µM | actives 0.2% (n = 360,000) | AID 651654, 2012;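 active = mean lysis activity across replicates of at least 80%, whatever share of replicates individually reach that level; inactive = mean lysis activity below 80%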
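Test system: log-phase Cryptococcus neoformans yeast cells. Input: 5 × 10^6 yeast cells/mL. Medium: fresh YPD growth medium. Doses: single dose. Incubation: static 4 h at 37 °C with compound, 1 h detection. Measured by: luminescent adenylate kinase detection reagent. Read-out: signal increase indicating cell lysis. Benchmarks: Clomiphene.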
RAD54 branch: inhibitors of human RAD54 branch migration, primary screen, biochemical, fluorescence, single point. DNA repair and recombination protein RAD54-like (Homo sapiens), Q92698. RAD54 Holliday junction branch migration, FAM/BHQ fluorescence. inhibition, % at 10.4 µM. actives 0.14% (n = 360,000);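 active = mean normalized replicate activity at least 40 and at least half of replicates scoring 40 or more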;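 also: 0% = median of neutral control wells and 100% = median of positive control wells; inhibitors cause a drop in the FAM fluorescence signal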
RAD52 inh: RAD52 DNA annealing inhibitors, primary screen, biochemical, FRET, single point, set 2. DNA repair protein RAD52 homolog (Homo sapiens), P43351. recombinant RAD52 DNA annealing, FRET fluorescence. inhibition, % at 18.7 µM. actives 0.46% (n = 360,000);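 active = every replicate showing at least 50% inhibition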
Target sequence (P43351 whole entry, looked up): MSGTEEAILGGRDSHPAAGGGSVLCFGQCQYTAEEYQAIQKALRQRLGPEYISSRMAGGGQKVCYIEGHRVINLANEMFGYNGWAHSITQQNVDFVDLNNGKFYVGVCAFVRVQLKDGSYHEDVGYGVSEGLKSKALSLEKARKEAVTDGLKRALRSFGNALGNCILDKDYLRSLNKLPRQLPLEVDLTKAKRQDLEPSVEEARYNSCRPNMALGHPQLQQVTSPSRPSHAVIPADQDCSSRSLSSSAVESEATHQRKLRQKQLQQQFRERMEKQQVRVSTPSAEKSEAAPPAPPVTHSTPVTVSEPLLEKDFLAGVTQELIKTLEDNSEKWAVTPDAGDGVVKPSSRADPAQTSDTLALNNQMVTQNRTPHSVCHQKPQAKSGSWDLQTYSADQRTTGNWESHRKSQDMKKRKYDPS
rRNA inh HTS: reduced GFP signal of wild-type E. coli, primary screen, bacterial rRNA inhibitor project, GFP/RFP fluorescence, OD600, single point; GFP signal change (wild-type ribosome), % (test concentration not listed); actives 1.6% (n = 350,000); E. coli WT GFP vs humanized-ribosome RFP mutants, 24 h; hits give low values; DMSO median 0, no signal -100;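 active = significant combined selectivity score with lowered wild-type GFP, culture density cut under 30%, mutant RFP and density less affected; inactive = any of these conditions unmet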
* marks the source's active call; other numbers are inactive results; / = not tested or not shown.

SMILES	PglD DTNB	Cneo AK release	RAD54 branch	RAD52 inh	rRNA inh HTS
COc1ccc(NC(=O)N2CCCCN3[C@H](C2)[C@@H](c2ccc(-c4ccccc4F)cc2)[C@@H]3CO)cc1	-1	4	8	36	-47
Cc1ccc(C)c(OCC(=O)NNC(=O)c2ccc(NC(=O)C3CC3)cc2)c1	2	-2	1	-9	-37*
C[C@@H]1CCCCO[C@H](CN(C)Cc2ccc(C(=O)Nc3ccccc3N)cc2)[C@@H](C)CN([C@H](C)CO)C(=O)c2cc(NS(=O)(=O)c3ccc(F)cc3)ccc2O1	1	-6	2	59*	-4
O=[N+]([O-])c1ccc(Cc2ccc([N+](=O)[O-])cc2)cc1	/	/	/	-7	2
CN(C)C(=O)c1cccc(-c2ccccc2[C@H]2[C@@H](C#N)N(C(=O)C3CCC3)[C@@H]2CO)c1	/	/	/	-7	1
COc1ccc(NC(=O)N2CC3(C2)CN(C(=O)CN2CCOCC2)[C@H](CO)c2[nH]c4cc(OC)ccc4c23)cc1	/	/	/	-1	0
COc1cc2c(cc1OC)CN(CC(=O)Nc1ccccc1C#N)CC2	-5	2	-10	/	/
O=C(c1ccccc1)c1c[nH]cc1-c1ccccc1	-7	-1	-8	/	/
COc1ccc(NC(=O)c2ccc3[nH]c(C)c(C)c3c2)cc1	1	-6	-20	-13	-25*
Cc1cccc(S(=O)(=O)N[C@H]2CC[C@H](CCNC(=O)CCN3CCCCC3)O[C@H]2CO)c1	0	0	-3	-8	1
CCCOC(=O)c1cccc(NC(=O)COc2ccc([N+](=O)[O-])cc2)c1	/	/	/	-22	-21*
O=C(N/N=C/c1ccc(O)cc1O)C(=O)N/N=C/c1ccc(O)cc1O	-9	-4	-14	-22	-24*
CCOC(=O)c1ccc(NC(=S)N2CCCC(C)C2)cc1 (stereo not given)	0	2	4	-16	-15
S=C(NCCc1ccccc1)Nc1nccs1	0	40	4	-10	-22*
O=C(COC(=O)c1cccc(O)c1)Nc1ccc(OC(F)F)cc1	/	/	/	-11	-25*
COc1ccc(NC(=O)CNCc2cccs2)c(OC)c1	2	-3	11	-3	2
CN1C(=O)c2cc(NC(=O)Nc3ccc(Cl)cc3)ccc2OC[C@@H]2O[C@@H](CC(=O)NCCN3CCCCC3)CC[C@@H]21	2	59	7	57*	4
O=C(Nc1cccc(NC(=O)c2cccs2)c1)c1ccc(F)cc1	-1	4	11	-10	-28*
NC(=O)NC(c1ccccc1)c1cccc2ccccc12 (stereo not given)	-1	-2	-15	-8	-33*
COc1ccc([N+](=O)[O-])cc1/C=N/NC(=O)CNC(=O)c1cccc(F)c1	-8	-9	3	-18	-23*
CO[C@@H]1CC[C@H]2CCOc3c(C#N)cccc3C(=O)N(C)C[C@@H](OC)[C@@H](C)C(=O)N(C)C[C@H]1O2	3	2	0	-8	-3
Cc1cc(C(=O)Nc2ccc3c(c2)C(=O)N(C)[C@@H]2CC[C@@H](CC(=O)N[C@H](C)c4ccccc4)O[C@H]2CO3)no1	0	7	1	-19	-2
CSc1nc2ccc(NS(=O)(=O)c3ccc(CNC(C)=O)cc3)cc2s1	0	1	0	-23	1
O=C(N/N=C/c1cc(O)ccc1Br)c1cccnc1	-1	0	-8	-26	-34
O=C(CSc1nnc(C2CC2)n1C1CC1)c1ccc(Br)s1	3	-1	0	-10	-28*
SMILES	PglD DTNB	Cneo AK release	RAD54 branch	RAD52 inh	rRNA inh HTS
COc1cccc(CNc2nc3cc(-c4cccc(C(=O)NCCO)c4)sc3c(=O)n2C)c1	1	1	2	-3	-1
C[C@@H]1CCCCO[C@@H](CN(C)C(=O)Nc2cccc3ccccc23)[C@@H](C)CN([C@H](C)CO)C(=O)c2cc(NC(=O)Nc3cccc4ccccc34)ccc2O1	0	-4	3	1	4
Cc1ccc(SCc2cn3c(C)cc(C)nc3n2)cc1	/	/	/	3	-7
COC(=O)c1ccc(CSc2cc(C)c3ccccc3n2)o1	/	/	/	-42	-22*
CN(C)CCCN(C(=O)COc1ccc(Cl)cc1)c1nc2cc3c(cc2s1)OCCO3	6	5	20	60*	-5
O=S(=O)(c1ccc(-c2ccccc2)cc1)N1C[C@@H]2N[C@H](C1)C2c1ccc(-c2cncnc2)cc1 (stereo not given in full)	/	/	/	28	1
COCC#Cc1ccc(CC[C@H]2O[C@H]3CC[C@H](CO)O[C@H]3C[C@@H]2n2cc(C3CC3)nn2)cc1	/	/	/	-13	/
CO[C@H]1CN(C)C(=O)c2ccc(NC(=O)C3CCCC3)cc2OC[C@@H](C)N(C(C)=O)C[C@H]1C	11	12	6	-2	1
O=C(NNC(=O)c1sc2ccccc2c1Cl)Nc1ccc(Cl)cc1	4	4	12	-10	-20*
CCCc1[nH]n(-c2nc3ccccc3s2)c(=O)c1C=NCCCN(CC)CC	/	/	/	-12	-22*
C[C@H](CO)N1C[C@H](C)[C@@H](CN(C)C(=O)Nc2cccc3ccccc23)OCCCC[C@H](C)Oc2ccc(NS(=O)(=O)c3ccccc3)cc2C1=O	0	-6	-3	-10	4
COc1cc(C(=O)Nc2nnc(S(=O)(=O)N3CCCCCC3)s2)cc(OC)c1OC	0	0	3	-13	-31*
CC[C@H]1CC=CC[C@H](C)Oc2ccccc2C(=O)N(C)[C@@H](C(C)C)C(=O)N1 (mixture of isomers)	/	/	/	/	-4
C[C@@H]1CN([C@@H](C)CO)C(=O)c2cc(/C=C/c3ccccc3)cnc2O[C@@H]1CN(C)C(=O)c1ccc2c(c1)OCO2	2	3	-3	-2	-4
C[C@H](CO)N1C[C@H](C)[C@@H](CN(C)S(=O)(=O)c2ccccc2)Oc2ncc(C#CCN(C)C)cc2C1=O	-2	58	-4	3	0
O=C(CCCN1C(=O)C(=Cc2ccc3c(c2)OCO3)SC1=S)Nc1ccc(C(=O)O)c(O)c1	6	-1	8	-23	-26*
CC1CN(c2ncc(/C=N/NC(=O)c3ccccc3O)s2)CC(C)O1 (stereo not given)	-2	0	7	-3	-31*
CNC(=O)C[C@H]1CC[C@@H]2[C@H](COc3ccc(NC(=O)c4ccc(F)c(F)c4)cc3C(=O)N2C)O1	0	-6	-7	12	3
